According to ChEMBL document CHEMBL4725282, “Discovery of a Conformationally Constrained Oxazolidinone with Improved Safety and Efficacy Profiles for the Treatment of Multidrug-Resistant Tuberculosis” (J Med Chem, 2020):

Experiments:
[1] = Genotoxicity in CHO-WBL cells assessed as chromosome aberration at 90 to 397.1 ug/ml incubated for 3 hrs followed by compound washout and measured after 17 hrs in absence of S9 fraction by Giemsa staining based; type: toxicity, cell-based, Cricetulus griseus; details: chinese hamster, dose 90-397.1 µg/ml
How it was run: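 CHO-WBL cells in McCoy's 5A with 10% FBS, seeded 20-24 h before treatment. Compound in DMSO, with or without serum-free S-9 mix. Treatment either 3 h, then HBSS wash and 17 h further culture, or 20 h; harvest at 20 h from treatment start. Colcemid 0.1 μg/mL for the final 2 h, hypotonic KCl, methanol:acetic acid fixation, Giemsa stain. 300 metaphases per concentration (150 per duplicate flask) scored.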

[2] = Toxicity in female Sprague-Dawley rat assessed as change in white blood cell count at 50 mg/kg/day, po administered for 4 weeks followed by 2 week recovery period (Rvb =3.61 +/- 0.75 10^9/L); type: organism-based; details: in vivo, 672 h
[3] = Toxicity in female Sprague-Dawley rat assessed as change in mean corpuscular hemoglobin at 150 mg/kg/day, po administered for 4 weeks followed by 2 week recovery period (Rvb =18.5 +/- 0.6 pg); type: organism-based; details: in vivo, 672 h
[4] = Toxicity in female Sprague-Dawley rat assessed as histopathological changes in bone marrow at 450 mg/kg/day, po administered for 4 weeks followed by 2 week recovery period; type: organism-based; details: in vivo, 672 h
How it was run: (§1)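 SD rats, 6-7 weeks old (96 in total), split into vehicle, 50, 150 and 450 mg/kg/day groups of 12 females and 12 males each, given oral doses once daily for 4 weeks, then 2 weeks of recovery. Mortality, body weight, food intake, eyes, urine and neuropsychic signs were observed. Organ and bone marrow histopathology was done on 8 rats per sex per group after the last dose and on the remaining 4 per sex after 14 days of recovery.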

[5] = Toxicity in female Sprague-Dawley rat assessed as ophthalmic changes at 50 to 450 mg/kg/day, po administered for 4 weeks measured post last dose; type: organism-based; details: in vivo, 672 h, dose 50-450 mg/kg/day; how it was run: as §1
[6] = Toxicity in male Sprague-Dawley rat assessed as change in platelet count at 50 mg/kg/day, po administered for 4 weeks followed by 2 week recovery period (Rvb =1077 +/- 117 10^9/L); type: organism-based; details: in vivo, 672 h
[7] = Toxicity in female Sprague-Dawley rat assessed as change in hemoglobin count at 150 mg/kg/day, po administered for 4 weeks followed by 2 week recovery period (Rvb =136 +/- 7 g/L); type: organism-based; details: in vivo, 672 h
[8] = Toxicity in male Sprague-Dawley rat assessed as change in reticulocyte level at 150 mg/kg/day, po administered for 4 weeks followed by 2 week recovery period (Rvb =2.48 +/- 0.34 %); type: organism-based; details: in vivo, 672 h
[9] = Toxicity in female Sprague-Dawley rat assessed as body weight loss at 50 to 450 mg/kg/day, po administered for 4 weeks followed by 2 week recovery period measured at 1 week interval; type: organism-based; details: in vivo, 672 h, dose 50-450 mg/kg/day
How it was run: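 SD rats, 6-7 weeks, 12 male and 12 female per group. Oral dosing once daily at 50, 150 or 450 mg/kg/day or vehicle for 4 weeks, then 2-week recovery. 8 per sex dissected after last dose, remaining 4 per sex after 14-day recovery. Body weight, urine, food intake and clinical signs monitored.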

[10] = Apparent permeability in human Caco-2 cells at 50 uM after 1 hr by UPLC analysis; type: ADME, cell-based
How it was run: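 Caco-2 monolayers on Transwells, cultured 21 days, TEER required >500 Ω×cm². Compound at 50 μM added apically, 1 h at 37 °C. Transported compound quantified by UPLC. Papp = (dQ/dt)/(C0×A).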

[11] = Toxicity in female Sprague-Dawley rat assessed as change in reticulocyte level at 450 mg/kg/day, po administered for 4 weeks followed by 2 week recovery period (Rvb =2.85 +/- 0.53 %); type: organism-based; details: in vivo, 672 h
[12] = Toxicity in female Sprague-Dawley rat assessed as change in reticulocyte level at 50 mg/kg/day, po administered for 4 weeks followed by 2 week recovery period (Rvb =2.85 +/- 0.53 %); type: organism-based; details: in vivo, 672 h
[13] = Toxicity in male Sprague-Dawley rat assessed as change in hemoglobin count at 450 mg/kg/day, po administered for 4 weeks followed by 2 week recovery period (Rvb =144 +/- 5 g/L); type: organism-based; details: in vivo, 672 h
[14] = Half life in Beagle dog hepatocytes at 2 uM by LC-MS/MS analysis; type: ADME, cell-based, Canis lupus familiaris, Hepatocyte
How it was run: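 Hepatocytes (male CD-1 mouse, male SD rat, male beagle dog, male cynomolgus monkey, pooled human), final 1 μM compound and 1 million cells/mL, made by mixing 2 μM compound with 2 million cells/mL. Incubated at 37 °C in a CO2 incubator; sampled at 0, 15, 30, 60, 90 and 120 min. Quenched with methanol/ACN containing 0.1% formic acid. Parent remaining measured by LC-MS/MS.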

[15] = Toxicity in female Sprague-Dawley rat assessed as change in platelet count at 50 mg/kg/day, po administered for 4 weeks followed by 2 week recovery period (Rvb =1051 +/- 122 10^9/L); type: organism-based; details: in vivo, 672 h
[16] = Toxicity in male Sprague-Dawley rat assessed as change in reticulocyte level at 50 mg/kg/day, po administered for 4 weeks followed by 2 week recovery period (Rvb =2.48 +/- 0.34 %); type: organism-based; details: in vivo, 672 h
[17] = Toxicity in female Sprague-Dawley rat assessed as ophthalmic changes at 50 to 450 mg/kg/day, po administered for 4 weeks measured within 7 days of post last dose; type: organism-based; details: in vivo, 672 h, dose 50-450 mg/kg/day; how it was run: as §1
[18] = biological target: T1, Cytochrome P450 1A2 (Homo sapiens, UniProt P05177); experiment: Inhibition of CYP1A2 in human liver microsomes after 20 mins by LC-MS/MS analysis; type: ADME
T1 sequence (P05177 whole entry): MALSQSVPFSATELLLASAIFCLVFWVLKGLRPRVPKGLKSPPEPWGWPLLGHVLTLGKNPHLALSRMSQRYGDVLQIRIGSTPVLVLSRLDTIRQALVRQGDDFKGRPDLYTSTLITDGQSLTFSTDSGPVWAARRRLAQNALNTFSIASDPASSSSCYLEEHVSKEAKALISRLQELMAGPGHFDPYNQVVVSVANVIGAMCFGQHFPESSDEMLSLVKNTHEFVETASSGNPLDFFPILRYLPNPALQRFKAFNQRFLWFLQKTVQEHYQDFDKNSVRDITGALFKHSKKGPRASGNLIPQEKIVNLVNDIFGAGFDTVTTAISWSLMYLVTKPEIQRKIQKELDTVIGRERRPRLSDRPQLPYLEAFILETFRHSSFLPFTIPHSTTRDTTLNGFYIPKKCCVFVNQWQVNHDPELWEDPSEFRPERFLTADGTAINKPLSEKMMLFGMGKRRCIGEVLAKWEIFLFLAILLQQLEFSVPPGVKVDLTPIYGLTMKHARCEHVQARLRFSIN
How it was run: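 Human liver microsomes (0.2 mg/mL) in phosphate buffer, 20 min incubation with compound at 0.1-50 μM alongside isoform-specific substrates and a positive control. Substrate remaining monitored by LC-MS/MS at each concentration; IC50 derived.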

[19] = Toxicity in male Sprague-Dawley rat assessed as change in mean corpuscular volume at 150 mg/kg/day, po administered for 4 weeks followed by 2 week recovery period (Rvb =57.5 +/- 2.0 fL); type: organism-based; details: in vivo, 672 h

Row | Structure (SMILES) | Activity [1] | Activity [2] | Activity [3] [pg] | Activity [4] | Activity [5] | Activity [6] | Activity [7] [g/L] | Activity [8] [%] | Activity [9] | Papp at 1 h, 50 µM [10] [×10⁻⁶ cm/s] | Activity [11] [%] | Activity [12] [%] | Activity [13] [g/L] | half-life at 2 µM [14] [h] | Activity [15] | Activity [16] [%] | Activity [17] | IC50 [18] [µM] | Activity [19] [fL]
1 | CC(=O)NC[C@@H]1OC(=O)N2c3cc(F)c(N4CC[S+]([O-])CC4)cc3OC[C@@H]12 | Non-Toxic |  |  |  |  |  |  |  |  |  |  |  |  |  |  |  |  |  | 
2 | CC(=O)NC[C@@H]1OC(=O)N2c3cc(F)c(N4CCSCC4)cc3OC[C@@H]12 |  | 4.2 10^9/L | 18.8 | Non-Toxic | Non-Toxic | 955 10^9/L | 124 | 3.15 | Non-Toxic | 67.6 | 2.93 | 3.25 | 139 | 1.13 | 1094 10^9/L | 2.97 | Non-Toxic | > 50 | 58.5
